Laboratory results as given in ChEMBL document CHEMBL2380209, “Synthesis and pharmacological characterization of 4-substituted-2-aminobicyclo[3.1.0]hexane-2,6-dicarboxylates: identification of new potent and selective metabotropic glutamate 2/3 receptor agonists” (J Med Chem, 2013).
Values belong to the compound of their own block, whether it stands above or below them.

Key:
[1] = target: T1, Metabotropic glutamate receptor 2 (Homo sapiens, UniProt Q14416); test: Agonist activity at human mGlu2 receptor expressed in golden Syrian hamster AV12 cells coexpressing EAAT1 after 20 mins by HTRF assay; assay type: cell-based
T1 sequence (Q14416 whole entry): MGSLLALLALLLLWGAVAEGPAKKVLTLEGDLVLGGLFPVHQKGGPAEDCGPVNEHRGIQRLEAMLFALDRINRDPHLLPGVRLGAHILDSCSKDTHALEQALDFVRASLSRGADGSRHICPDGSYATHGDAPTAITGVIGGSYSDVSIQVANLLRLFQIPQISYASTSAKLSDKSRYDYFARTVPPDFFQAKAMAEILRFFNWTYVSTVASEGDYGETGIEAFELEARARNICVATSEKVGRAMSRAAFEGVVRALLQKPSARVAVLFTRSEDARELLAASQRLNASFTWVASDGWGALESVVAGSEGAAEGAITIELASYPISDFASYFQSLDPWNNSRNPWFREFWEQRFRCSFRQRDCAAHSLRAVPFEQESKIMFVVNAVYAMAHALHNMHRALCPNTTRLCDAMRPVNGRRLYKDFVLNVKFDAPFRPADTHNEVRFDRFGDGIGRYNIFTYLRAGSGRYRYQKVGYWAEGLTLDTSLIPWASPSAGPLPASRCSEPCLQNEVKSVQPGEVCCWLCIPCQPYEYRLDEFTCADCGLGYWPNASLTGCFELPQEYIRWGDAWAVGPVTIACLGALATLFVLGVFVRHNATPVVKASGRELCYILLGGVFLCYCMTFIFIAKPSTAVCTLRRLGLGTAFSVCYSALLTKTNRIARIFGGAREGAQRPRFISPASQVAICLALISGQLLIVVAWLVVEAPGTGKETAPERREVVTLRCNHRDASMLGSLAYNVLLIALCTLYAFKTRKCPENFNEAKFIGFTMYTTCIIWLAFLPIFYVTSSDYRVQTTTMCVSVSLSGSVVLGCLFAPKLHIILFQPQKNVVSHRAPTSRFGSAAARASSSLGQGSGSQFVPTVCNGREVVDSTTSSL

[2] = target: Metabotropic glutamate receptor 8 (Homo sapiens, UniProt O00222); test: Agonist activity at human mGlu8 receptor expressed in golden Syrian hamster AV12 cells coexpressing EAAT1 after 20 mins by FLIPR assay; assay type: cell-based
Sequence of Metabotropic glutamate receptor 8 (O00222 whole entry): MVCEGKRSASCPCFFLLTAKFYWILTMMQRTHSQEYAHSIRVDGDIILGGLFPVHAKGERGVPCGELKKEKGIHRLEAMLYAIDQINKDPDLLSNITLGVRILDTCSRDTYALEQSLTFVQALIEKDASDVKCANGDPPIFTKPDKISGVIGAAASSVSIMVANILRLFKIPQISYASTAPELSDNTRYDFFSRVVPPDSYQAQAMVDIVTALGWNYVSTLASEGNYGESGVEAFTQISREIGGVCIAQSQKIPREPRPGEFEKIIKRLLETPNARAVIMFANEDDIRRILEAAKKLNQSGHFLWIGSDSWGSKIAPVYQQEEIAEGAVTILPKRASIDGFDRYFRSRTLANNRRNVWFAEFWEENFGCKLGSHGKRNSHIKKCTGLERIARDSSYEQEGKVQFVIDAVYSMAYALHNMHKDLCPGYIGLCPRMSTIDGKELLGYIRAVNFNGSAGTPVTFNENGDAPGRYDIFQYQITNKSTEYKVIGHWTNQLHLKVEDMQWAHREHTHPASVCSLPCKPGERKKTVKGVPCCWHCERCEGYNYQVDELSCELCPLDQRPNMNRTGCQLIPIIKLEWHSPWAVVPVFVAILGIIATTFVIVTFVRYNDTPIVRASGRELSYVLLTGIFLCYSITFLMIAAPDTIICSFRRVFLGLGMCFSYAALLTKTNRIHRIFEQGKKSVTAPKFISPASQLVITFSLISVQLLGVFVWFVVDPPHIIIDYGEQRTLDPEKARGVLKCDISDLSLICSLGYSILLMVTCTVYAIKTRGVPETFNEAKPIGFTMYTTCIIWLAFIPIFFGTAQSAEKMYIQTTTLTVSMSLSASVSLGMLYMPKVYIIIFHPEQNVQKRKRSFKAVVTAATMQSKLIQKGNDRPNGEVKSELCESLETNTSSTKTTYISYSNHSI

[3] = target: T2, Metabotropic glutamate receptor 6 (Homo sapiens, UniProt O15303); test: Agonist activity at human mGlu6 receptor expressed in golden Syrian hamster AV12 cells coexpressing EAAT1 after 20 mins by FLIPR assay; assay type: cell-based
T2 sequence (O15303 whole entry): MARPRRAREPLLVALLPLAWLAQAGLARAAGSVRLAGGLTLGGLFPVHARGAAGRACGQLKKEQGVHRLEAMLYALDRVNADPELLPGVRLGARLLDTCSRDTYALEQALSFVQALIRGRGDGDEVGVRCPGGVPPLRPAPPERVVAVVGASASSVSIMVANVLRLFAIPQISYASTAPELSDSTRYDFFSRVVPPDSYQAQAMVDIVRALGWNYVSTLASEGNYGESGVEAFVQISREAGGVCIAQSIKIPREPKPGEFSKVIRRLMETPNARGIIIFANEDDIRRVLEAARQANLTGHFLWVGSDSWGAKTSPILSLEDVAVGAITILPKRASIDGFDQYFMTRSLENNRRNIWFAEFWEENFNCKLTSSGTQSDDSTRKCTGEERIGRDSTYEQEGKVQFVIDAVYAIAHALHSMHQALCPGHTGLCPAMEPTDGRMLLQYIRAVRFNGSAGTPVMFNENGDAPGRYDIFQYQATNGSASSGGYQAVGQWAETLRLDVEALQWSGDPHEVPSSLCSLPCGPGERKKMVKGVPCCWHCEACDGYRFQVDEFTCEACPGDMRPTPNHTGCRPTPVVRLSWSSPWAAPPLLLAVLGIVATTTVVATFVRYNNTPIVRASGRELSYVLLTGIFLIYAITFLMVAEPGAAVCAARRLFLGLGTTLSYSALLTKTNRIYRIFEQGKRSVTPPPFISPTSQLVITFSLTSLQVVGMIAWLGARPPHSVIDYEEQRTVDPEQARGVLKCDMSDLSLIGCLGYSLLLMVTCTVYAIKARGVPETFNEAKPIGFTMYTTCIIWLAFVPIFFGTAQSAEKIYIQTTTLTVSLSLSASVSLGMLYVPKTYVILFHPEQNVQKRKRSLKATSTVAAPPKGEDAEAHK

[4] = target: T3, Metabotropic glutamate receptor 3 (Homo sapiens, UniProt Q14832); test: Antagonist activity at human mGlu3 receptor expressed in golden Syrian hamster AV12 cells coexpressing EAAT1 assessed as inhibition of forskolin-stimulated cAMP production after 20 mins by HTRF assay; assay type: functional, cell-based
T3 sequence (Q14832 whole entry): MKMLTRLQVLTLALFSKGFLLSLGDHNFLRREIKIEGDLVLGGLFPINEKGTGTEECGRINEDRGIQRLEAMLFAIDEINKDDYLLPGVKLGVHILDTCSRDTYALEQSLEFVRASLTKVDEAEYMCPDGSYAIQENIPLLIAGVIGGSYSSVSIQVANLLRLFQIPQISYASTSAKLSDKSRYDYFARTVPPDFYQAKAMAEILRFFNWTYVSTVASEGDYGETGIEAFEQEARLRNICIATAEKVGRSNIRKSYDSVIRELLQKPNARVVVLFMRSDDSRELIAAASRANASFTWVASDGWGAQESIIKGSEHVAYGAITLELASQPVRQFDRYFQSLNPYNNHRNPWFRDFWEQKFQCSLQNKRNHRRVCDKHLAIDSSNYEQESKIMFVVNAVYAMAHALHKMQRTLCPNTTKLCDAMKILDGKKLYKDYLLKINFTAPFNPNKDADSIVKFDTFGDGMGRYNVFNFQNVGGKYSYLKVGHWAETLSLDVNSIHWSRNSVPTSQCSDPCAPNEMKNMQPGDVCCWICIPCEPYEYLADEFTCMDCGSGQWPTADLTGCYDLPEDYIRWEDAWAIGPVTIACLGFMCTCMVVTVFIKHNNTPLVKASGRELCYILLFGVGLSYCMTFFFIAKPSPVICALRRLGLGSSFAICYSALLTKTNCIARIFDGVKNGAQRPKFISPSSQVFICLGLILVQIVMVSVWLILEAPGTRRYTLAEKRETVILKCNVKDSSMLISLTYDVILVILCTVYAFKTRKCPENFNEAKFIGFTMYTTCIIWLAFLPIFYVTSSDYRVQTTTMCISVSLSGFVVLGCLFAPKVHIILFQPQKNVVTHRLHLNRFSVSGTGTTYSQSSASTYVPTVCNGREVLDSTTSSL

[5] = target: T3, Metabotropic glutamate receptor 3; test: Agonist activity at human mGlu3 receptor expressed in golden Syrian hamster AV12 cells coexpressing EAAT1 after 20 mins by HTRF assay; assay type: cell-based
[6] = target: T2, Metabotropic glutamate receptor 6; test: Agonist activity at human mGlu6 receptor expressed in golden Syrian hamster AV12 cells coexpressing EAAT1 assessed as inhibition of forskolin-stimulated cAMP production after 20 mins by FLIPR assay
[7] = target: T2, Metabotropic glutamate receptor 6; test: Antagonist activity at human mGlu6 receptor expressed in golden Syrian hamster AV12 cells coexpressing EAAT1 assessed as inhibition of forskolin-stimulated cAMP production after 20 mins by FLIPR assay relative to control; assay type: functional, cell-based
[8] = target: T1, Metabotropic glutamate receptor 2; test: Antagonist activity at human mGlu2 receptor expressed in golden Syrian hamster AV12 cells coexpressing EAAT1 assessed as inhibition of forskolin-stimulated cAMP production after 20 mins by HTRF assay; assay type: functional, cell-based
Rattus norvegicus [9] = test: Neurotoxicity in Sprague-Dawley rat assessed as impairment of motor coordination at 3 to 10 mg/kg, po administered 2 hrs prior to test by rotarod test; assay type: toxicity, organism-based; parameters: dose 3-10 mg/kg, route oral; conditions: in vivo
Method in brief: (§1)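 Rats were trained to stay on a 4 rpm rotorod for 1 min, with up to four attempts, and were retested 30-60 min later; failures were excluded. Trained rats (8/group) received oral aqueous solution (3, 10 or 30 mg/kg) or vehicle and were retested 120 min later, scored as seconds on the rotorod. One-way ANOVA with Dunnett's test was run against vehicle.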

[10] = Half life in Sprague-Dawley rat at 1 mg/kg, po by LC/MS/MS analysis; assay type: ADME, organism-based; parameters: dose 1 mg/kg, route oral; conditions: in vivo
Method in brief: (§2)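 Fasted male Sprague Dawley rats (~250 g) were dosed with an aqueous solution adjusted to pH 7-7.5 with NaOH, by oral gavage (1, 3, 10 mg/kg) or intravenously (3 mg/kg). Serial jugular-catheter blood samples (11-12 per rat) went into EDTA tubes over 24 h. Plasma was extracted by SPE with an analog internal standard and run on an anion-exchange HPLC column, SRM m/z 204.1 > 77.1. Parameters came from noncompartmental analysis and are reported as means.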

[11] = Oral bioavailability in Sprague-Dawley rat at 3 mg/kg up to 24 hrs by LC/MS/MS analysis; assay type: ADME, organism-based; conditions: in vivo; method in brief: as §2
[12] = Volume of distribution at steady state in Sprague-Dawley rat at 3 mg/kg, iv up to 24 hrs by LC/MS/MS analysis; assay type: ADME, organism-based; parameters: dose 3 mg/kg, route intravenous; conditions: in vivo, read-out: Vdss; method in brief: as §2
Rattus norvegicus [13] = test: Antipsychotic activity in po dosed Sprague-Dawley rat assessed as decrease in PCP-elicited ambulations administered 2 hrs prior to test measured for 60 mins; assay type: functional
[14] = Initial plasma concentration in Sprague-Dawley rat at 3 mg/kg, iv by LC/MS/MS analysis; assay type: ADME, organism-based; parameters: dose 3 mg/kg, route intravenous; method in brief: as §2
[15] = AUC (0 to 24 hrs) in Sprague-Dawley rat at 10 mg/kg, po by LC/MS/MS analysis; assay type: ADME, organism-based; parameters: time < 24 hr, dose 10 mg/kg, route oral; conditions: plasma; method in brief: as §2
[16] = Tmax in Sprague-Dawley rat at 3 mg/kg, iv by LC/MS/MS analysis; assay type: ADME, organism-based; parameters: dose 3 mg/kg, route intravenous; conditions: in vivo; method in brief: as §2
[17] = Tmax in Sprague-Dawley rat at 3 mg/kg, po by LC/MS/MS analysis; assay type: ADME, organism-based; parameters: dose 3 mg/kg, route oral; conditions: in vivo; method in brief: as §2
[18] = AUC (0 to 24 hrs) in Sprague-Dawley rat at 1 mg/kg, po by LC/MS/MS analysis; assay type: ADME, organism-based; parameters: time < 24 hr, dose 1 mg/kg, route oral; conditions: plasma; method in brief: as §2
[19] = Half life in Sprague-Dawley rat at 10 mg/kg, po by LC/MS/MS analysis; assay type: ADME, organism-based; parameters: dose 10 mg/kg, route oral; conditions: in vivo; method in brief: as §2
[20] = Half life in Sprague-Dawley rat at 3 mg/kg, iv by LC/MS/MS analysis; assay type: ADME, organism-based; parameters: dose 3 mg/kg, route intravenous; conditions: in vivo; method in brief: as §2
[21] = Half life in Sprague-Dawley rat at 3 mg/kg, po by LC/MS/MS analysis; assay type: ADME, organism-based; parameters: dose 3 mg/kg, route oral; conditions: in vivo; method in brief: as §2
[22] = Clearance in Sprague-Dawley rat at 3 mg/kg, iv up to 24 hrs by LC/MS/MS analysis; assay type: ADME, organism-based; parameters: dose 3 mg/kg, route intravenous; conditions: in vivo; method in brief: as §2
[23] = Cmax in Sprague-Dawley rat at 3 mg/kg, po up to 24 hrs by LC/MS/MS analysis; assay type: ADME, organism-based; parameters: dose 3 mg/kg, route oral; conditions: in vivo; method in brief: as §2
Rattus norvegicus [24] = test: Neurotoxicity in Sprague-Dawley rat assessed as impairment of motor coordination at 30 mg/kg, po administered 2 hrs prior to test by rotarod test; assay type: toxicity, organism-based; parameters: dose 30 mg/kg, route oral; conditions: in vivo; method in brief: as §1
[25] = Cmax in Sprague-Dawley rat at 10 mg/kg, po up to 24 hrs by LC/MS/MS analysis; assay type: ADME, organism-based; parameters: dose 10 mg/kg, route oral; conditions: in vivo; method in brief: as §2
[26] = Cmax in Sprague-Dawley rat at 1 mg/kg, po up to 24 hrs by LC/MS/MS analysis; assay type: ADME, organism-based; parameters: dose 1 mg/kg, route oral; conditions: in vivo; method in brief: as §2
[27] = AUC (0 to 24 hrs) in Sprague-Dawley rat at 3 mg/kg, po by LC/MS/MS analysis; assay type: ADME, organism-based; parameters: time < 24 hr, dose 3 mg/kg, route oral; conditions: plasma; method in brief: as §2
[28] = AUC (0 to 24 hrs) in Sprague-Dawley rat at 3 mg/kg, iv by LC/MS/MS analysis; assay type: ADME, organism-based; parameters: time < 24 hr, dose 3 mg/kg, route intravenous; conditions: plasma; method in brief: as §2
[29] = Tmax in Sprague-Dawley rat at 1 mg/kg, po by LC/MS/MS analysis; assay type: ADME, organism-based; parameters: dose 1 mg/kg, route oral; conditions: in vivo; method in brief: as §2
[30] = Tmax in Sprague-Dawley rat at 10 mg/kg, po by LC/MS/MS analysis; assay type: ADME, organism-based; parameters: dose 10 mg/kg, route oral; conditions: in vivo; method in brief: as §2

EC50 [1]: 1.3 nM
EC50 [5]: 15.5 nM
EC50 [2]: 1590 nM
EC50 [6]: 267 nM
%max [7]: 100%
Compound: C=C1C[C@@](N)(C(=O)O)[C@H]2[C@@H]1[C@@H]2C(=O)O

EC50 [5]: 27.1 nM
EC50 [2]: > 25000 nM
EC50 [3]: 3360 nM
Compound: N[C@@]1(C(=O)O)CC[C@H]2[C@H](C(=O)O)[C@H]21

EC50 [1]: 47.9 nM
EC50 [5]: 57.1 nM
EC50 [2]: > 25000 nM
EC50 [3]: 11800 nM
Compound: N[C@@H]1C[C@@](N)(C(=O)O)[C@@H]2[C@@H](C(=O)O)[C@@H]21

EC50 [1]: 7.6 nM
EC50 [2]: > 25000 nM
EC50 [3]: 4370 nM
Compound: N[C@@]1(C(=O)O)C[C@@H](O)[C@H]2[C@H](C(=O)O)[C@H]21

EC50 [1]: 0.16 nM
EC50 [5]: 0.11 nM
EC50 [2]: 6530 nM
EC50 [6]: 1380 nM
%max [7]: 100%
Compound: N[C@@]1(C(=O)O)CC(=O)[C@H]2[C@H](C(=O)O)[C@H]21

EC50 [1]: 8.2 nM
EC50 [5]: 12.3 nM
EC50 [2]: 12400 nM
EC50 [3]: 780 nM
Compound: [N-]=[N+]=N[C@@H]1C[C@@](N)(C(=O)O)[C@@H]2[C@@H](C(=O)O)[C@@H]21

EC50 [1]: 63.6 nM
EC50 [2]: > 25000 nM
EC50 [3]: 7540 nM
IC50 [4]: 3420 nM
Compound: C[C@@H]1C[C@@](N)(C(=O)O)[C@@H]2[C@@H](C(=O)O)[C@@H]21

EC50 [1]: 7.5 nM
EC50 [2]: > 25000 nM
EC50 [6]: 3040 nM
Compound: N[C@@]1(C(=O)O)C[C@H](O)[C@H]2[C@H](C(=O)O)[C@H]21

EC50 [2]: > 25000 nM
IC50 [8]: 4990 nM
EC50 [3]: 6690 nM
IC50 [4]: 3390 nM
Compound: CC(=O)N[C@@H]1C[C@@](N)(C(=O)O)[C@@H]2[C@@H](C(=O)O)[C@@H]21

Second part, the compound before the results:

Compound: N[C@@]1(C(=O)O)C[C@H](Sc2ccccc2)[C@H]2[C@H](C(=O)O)[C@H]21
EC50 [1]: 1170 nM
EC50 [2]: > 25000 nM
EC50 [3]: 3250 nM
IC50 [4]: 3370 nM

Compound: N[C@H]1C[C@@](N)(C(=O)O)[C@@H]2[C@@H](C(=O)O)[C@@H]21
EC50 [1]: 21.2 nM
EC50 [5]: 24.9 nM
EC50 [2]: > 25000 nM
EC50 [3]: 9370 nM

Compound: C[C@H]1C[C@@](N)(C(=O)O)[C@@H]2[C@@H](C(=O)O)[C@@H]21
EC50 [1]: 28.6 nM
EC50 [5]: 166 nM
EC50 [2]: > 25000 nM
EC50 [3]: 9280 nM

Compound: CC(=O)N[C@H]1C[C@@](N)(C(=O)O)[C@@H]2[C@@H](C(=O)O)[C@@H]21
EC50 [1]: 257 nM
EC50 [5]: 193 nM
EC50 [2]: 4300 nM
EC50 [3]: 709 nM

Compound: [N-]=[N+]=N[C@H]1C[C@@](N)(C(=O)O)[C@@H]2[C@@H](C(=O)O)[C@@H]21
EC50 [1]: 12.2 nM
EC50 [5]: 23.5 nM
EC50 [2]: 12000 nM
EC50 [6]: 1890 nM
%max [7]: 100%

Compound: N[C@@]1(C(=O)O)C[C@@H](Sc2ccccc2)[C@H]2[C@H](C(=O)O)[C@H]21
EC50 [2]: > 25000 nM
IC50 [8]: 7020 nM
EC50 [3]: 1270 nM
IC50 [4]: 895 nM

Compound: N[C@@]1(C(=O)O)C[C@@H](F)[C@H]2[C@H](C(=O)O)[C@H]21
Activity (Rattus norvegicus [9]): Non-toxic
half-life [10]: 2.7 h
bioavailability [11]: 64.4%
Vd [12]: 1.25 L/kg
Activity (Rattus norvegicus [13]): Dose-dependent effect
ED50 (Rattus norvegicus [13]): 2.08 mg/kg
C0 [14]: 36.7 µM
AUC(0-t) at 24 h [15]: 23.6 µM·h
Tmax [16]: 0 h
Tmax [17]: 1.8 h
AUC(0-t) at 24 h [18]: 2.79 µM·h
half-life [19]: 5.9 h
half-life [20]: 7.3 h
half-life [21]: 3.5 h
EC50 [1]: 0.56 nM
EC50 [5]: 0.24 nM
clearance [22]: 14.8 mL/min/kg
EC50 [2]: 11500 nM
Cmax [23]: 3.94 µM
Activity (Rattus norvegicus [24]): Toxic
Cmax [25]: 7.94 µM
Cmax [26]: 0.713 µM
AUC(0-t) at 24 h [27]: 10.7 µM·h
AUC(0-t) at 24 h [28]: 16.7 µM·h
Tmax [29]: 2.5 h
Tmax [30]: 2 h
EC50 [3]: 1410 nM
